For assay [1], the system named is Rattus norvegicus. Description: Antiallergic activity in egg albumin-sensitized Sprague-Dawley rat assessed as inhibition of passive cutaneous anaphylaxis at 25 to 50 mg/kg, po administered 15 mins prior to egg albumin and Evans blue dye challenge. The assay is classed as functional, organism-based. The method, boiled down:
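Rats were passively sensitized by intradermal mid-dorsal injection of antibody. The antibody came from rats sensitized to egg albumin with Bordetella pertussis adjuvant, and sensitivity developed over 24 h. Compound was given orally before iv egg albumin plus Evans blue. Blue weal size and intensity were compared with untreated rats to give percent inhibition.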

Assay [2] relates to Rattus norvegicus. Description: Antiallergic activity in egg albumin-sensitized Sprague-Dawley rat assessed as inhibition of passive cutaneous anaphylaxis compound administered ip 5 mins prior to egg albumin and Evans blue dye challenge. The assay is classed as functional. The settings on record: for minimal effective dose: read-out: MED; for ED50: read-out: ID50 (the source's name). The method in brief:
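Antibody from egg albumin/B. pertussis-sensitized rats was injected intradermally in the mid-dorsal region, then 24 h allowed. Drug was given ip, then iv egg albumin plus Evans blue. Weal size and intensity were scored against untreated controls. Initial doses were 50 or 25 mg/kg, then 10, 5, 2.5 and 1.25 mg/kg, with n = 6 per group. MED was the lowest significant ip dose (p ≤ 0.05, Student's t). ID50 was reported with 95% confidence limits.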

Assay [3] relates to Rattus norvegicus. Description: Antiallergic activity in egg albumin-sensitized Sprague-Dawley rat assessed as inhibition of passive cutaneous anaphylaxis compound administered prior to egg albumin and Evans blue dye challenge. The settings on record: read-out: MED.

Calls of active or inactive are those of the source. No cut-off for these calls is given here. Where only a bound is given, the exact number is not on record here.

In the case of `COC(=O)c1cc(=O)c2ccc(Sc3ccccc3)cc2[nH]1`, in assay [1], the inhibition entry was “inactive”.
Regarding `COC(=O)c1cc(=O)c2ccc(S(=O)(=O)c3ccccc3)cc2[nH]1`, the inhibition entry in assay [1] was “inactive”.
On the same count and under the same terms, then `COC(=O)c1cc(=O)c2cc([S+]([O-])c3ccccc3)ccc2[nH]1` (stereo not given), with “inactive”.
On to `O=C(O)c1cc(=O)c2cc(Sc3ccccc3)ccc2[nH]1`, for which the inhibition entry in assay [1] is “inactive”. Besides, the minimal effective dose in assay [2] was above 50 mg/kg.
Regarding `O=C(O)c1cc(=O)c2ccc3c(c2[nH]1)C(=O)c1ccccc1-3`, in assay [1], the inhibition result is “inactive”. Further, the ED50 in assay [2] was determined as 2.8 mg/kg.
With `COC(=O)c1cc(=O)c2cc(C(=O)c3ccccc3)ccc2[nH]1`, in assay [1], the inhibition result is “inactive”.
With `COC(=O)c1cc(=O)c2cccc(S(=O)(=O)c3ccccc3)c2[nH]1`, the inhibition result in assay [1] was “inactive”.
Take `O=C(O)c1cc(=O)c2ccc(Sc3ccccc3)cc2[nH]1`: the inhibition entry in assay [1] is “inactive”. Moreover, in assay [2], the minimal effective dose was above 25 mg/kg.
On to `CC(=O)c1cccc2c(=O)cc(C(=O)O)[nH]c12`, for which the inhibition result in assay [1] is “inactive”. For the same compound, the minimal effective dose in assay [2] amounted to 25 mg/kg.
On to `CC(=O)c1ccc2c(O)cc(C(=O)O)nc2c1`, for which the inhibition result in assay [1] was “inactive”. Besides, the minimal effective dose in assay [2] turned out to be 10 mg/kg.
With `O=C([O-])c1cc(=O)c2c(OCC(O)COc3cccc4oc(C(=O)[O-])cc(=O)c34)cccc2o1.[Na+].[Na+]` [CROMOLYN SODIUM], the inhibition result in assay [1] was “inactive”. For the same compound, in assay [2], the ED50 is 2.6 mg/kg.
As for `COC(=O)c1cc(=O)c2cc(S(=O)(=O)c3ccccc3)ccc2[nH]1`, in assay [1], the inhibition result was “inactive”.
In the case of `O=C(c1ccccc1)c1ccc2[nH]c(C(=O)[O-])cc(=O)c2c1.[Na+]`, the inhibition result in assay [1] was “inactive”. Also, the minimal effective dose in assay [2] was found to be 10 mg/kg.
In the same order, the values of `O=C(O)c1cc(=O)c2cccc(Sc3ccccc3)c2[nH]1` are “inactive” and 25 mg/kg.
Turning to `COC(=O)c1cc(=O)c2cccc(C(C)=O)c2[nH]1`, the minimal effective dose in assay [3] turned out to be 25 mg/kg.
As for `COC(=O)c1cc(=O)c2cc(Sc3ccccc3)ccc2[nH]1`, the inhibition entry in assay [1] is “inactive”.
Consider `CC(=O)c1ccc2[nH]c(C(=O)O)cc(=O)c2c1`, for which the inhibition entry in assay [1] was “inactive”. Besides, in assay [2], the minimal effective dose worked out at 25 mg/kg.
On to `O=C(O)c1cc(=O)c2cc([S+]([O-])c3ccccc3)ccc2[nH]1` (stereo not given), for which the inhibition entry in assay [1] was “inactive”. For the same compound, the minimal effective dose in assay [2] is 25 mg/kg.
`O=C(O)c1cc(=O)c2cccc(C(=O)c3ccccc3)c2[nH]1`: the inhibition result in assay [1] was “inactive”. Moreover, the minimal effective dose in assay [2] was found to be 25 mg/kg.
`COC(=O)c1cc(=O)c2ccc(C(=O)c3ccccc3)cc2[nH]1`: the inhibition result in assay [1] was “inactive”.
Regarding `COC(=O)c1cc(=O)c2ccc3c(c2[nH]1)C(=O)c1ccccc1-3`, the inhibition entry in assay [1] is “inactive”.
In the case of `O=C(O)c1cc(=O)c2ccc(S(=O)(=O)c3ccccc3)cc2[nH]1`, the inhibition result in assay [1] is “inactive”. Also, the minimal effective dose in assay [2] was above 25 mg/kg.
With `COC(=O)c1cc(=O)c2cc(Cl)cc(C(=O)c3ccccc3)c2[nH]1`, the inhibition result in assay [1] is “inactive”.
For the compound `COC(=O)c1cc(=O)c2cccc(C(=O)c3ccc(C)cc3)c2[nH]1`, in assay [1], the inhibition entry was “inactive”.
Turning to `COC(=O)c1cc(=O)c2cccc(Sc3ccccc3)c2[nH]1`, the inhibition result in assay [1] is “inactive”.
On the same count and under the same terms, to `COC(=O)c1cc(=O)c2ccc3c(c2[nH]1)-c1ccccc1C3=O` belongs “inactive”.
As for `O=C(O)c1cc(=O)c2ccc3c(c2[nH]1)-c1ccccc1C3=O`, the inhibition result in assay [1] is “inactive”. Also, the minimal effective dose in assay [2] was above 25 mg/kg.
Regarding `O=C(c1ccccc1)c1ccc2c(=O)cc(C(=O)O)[nH]c2c1`, in assay [1], the inhibition entry is “inactive”. The minimal effective dose in assay [2] was 25 mg/kg.
In the case of `O=C(O)c1cc(=O)c2cccc(S(=O)(=O)c3ccccc3)c2[nH]1`, the inhibition entry in assay [1] was “inactive”. The minimal effective dose in assay [2] was 10 mg/kg.
In the case of `Cc1ccc(C(=O)c2cccc3c(=O)cc(C(=O)O)[nH]c23)cc1`, the inhibition result in assay [1] is “inactive”. For the same compound, the minimal effective dose in assay [2] was determined as 25 mg/kg.
Turning to `COC(=O)c1cc(=O)c2ccc(C(C)=O)cc2[nH]1`, in assay [1], the inhibition result is “inactive”.
Same read-out and setting: to `COC(=O)c1cc(=O)c2cc(C(C)=O)ccc2[nH]1` belongs “inactive”.
On to `O=C(O)c1cc(=O)c2cc(Cl)cc(C(=O)c3ccccc3)c2[nH]1`, for which, in assay [1], the inhibition result is “inactive”. In assay [2], the minimal effective dose is 50 mg/kg.
On to `COC(=O)c1cc(=O)c2cccc(C(=O)c3ccccc3)c2[nH]1`, for which the inhibition result in assay [1] is “inactive”.
`O=C(O)c1cc(=O)c2ccccc2[nH]1` [TRANSTORINE]: the inhibition entry in assay [1] was “inactive”. For the same compound, the minimal effective dose in assay [2] is 50 mg/kg.
In the case of `O=C(O)c1cc(=O)c2cc(S(=O)(=O)c3ccccc3)ccc2[nH]1`, the inhibition entry in assay [1] is “inactive”. Moreover, in assay [2], the minimal effective dose is above 25 mg/kg.

The values above are taken from ChEMBL document CHEMBL3244192, “Antiallergic activity of tetracyclic derivatives of quinoline-2-carboxylic acids. 1” (1978).
